Assays:
[1] = target: T1, C-C chemokine receptor type 2 (Homo sapiens, UniProt P41597); assay: Antagonist activity at CCR2 receptor in human whole blood assessed as inhibition of MCP-1 induced monocyte shape change pretreated for 15 mins before MCP-1 challenge measured after 5 mins by flow cytometry; format: functional, tissue-based; settings: read-out: pA2 (converted)
Summary of the method: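 Fresh blood from healthy human donors, preincubated 15 minutes with antagonist, then stimulated 5 minutes with a range of MCP-1 concentrations. Samples fixed rapidly and analysed by flow cytometry for increase in monocyte side scatter, plotted against MCP-1 concentration. pA2 derived by comparison with the MCP-1 dose response in vehicle-treated blood.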
Target sequence in this assay (P41597 whole entry): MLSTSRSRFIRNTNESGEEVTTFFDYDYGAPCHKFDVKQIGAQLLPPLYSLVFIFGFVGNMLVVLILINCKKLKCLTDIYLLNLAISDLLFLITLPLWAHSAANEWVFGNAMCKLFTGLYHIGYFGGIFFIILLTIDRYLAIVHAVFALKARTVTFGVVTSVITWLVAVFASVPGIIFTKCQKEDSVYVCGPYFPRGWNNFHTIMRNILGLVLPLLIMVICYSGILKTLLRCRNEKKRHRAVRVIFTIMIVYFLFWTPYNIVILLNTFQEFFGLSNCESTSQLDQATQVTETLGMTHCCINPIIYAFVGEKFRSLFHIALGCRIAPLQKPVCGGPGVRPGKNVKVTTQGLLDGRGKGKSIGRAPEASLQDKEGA

[2] = target: T1, C-C chemokine receptor type 2; assay: Antagonist activity at human CCR2 receptor expressed in CHO cells assessed as inhibition of MCP1-induced [35S]-GTPgammaS binding after 3 hrs; format: functional, cell-based
Target sequence in this assay (P41597 whole entry): as above

[3] = target: T1, C-C chemokine receptor type 2; assay: Ratio of IC50 for human CCR2 receptor in presence of 5% human serum to IC50 for human CCR2 receptor
Target sequence in this assay (P41597 whole entry, looked up): as the sequence (P41597 whole entry) above

[4] = target: T1, C-C chemokine receptor type 2; assay: Antagonist activity at human CCR2 receptor expressed in CHO cells assessed as inhibition of MCP1-induced [35S]-GTPgammaS binding after 3 hrs in presence of 5% human serum albumin; format: functional, cell-based
Summary of the method: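 GTPγS functional assay at CCR2 run side by side with the HSA-free primary assay. HSA present at 0.2% w/v, described as 5% of physiological concentration.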
Target sequence in this assay (P41597 whole entry): as above

[5] = Oral bioavailability in rat at 1.5 mg/kg; format: ADME, organism-based; settings: in vivo
[6] = Half life in rat at 1 mg/kg, iv and 1.5 mg/kg, po; format: ADME, organism-based; settings: in vivo
[7] = target: Voltage-gated inwardly rectifying potassium channel KCNH2 (Homo sapiens, UniProt Q12809); assay: Inhibition of human ERG
[8] = target: T2, C-C chemokine receptor type 1 (Homo sapiens, UniProt P32246); assay: Antagonist activity at CCR1; format: functional
T2 sequence (P32246 whole entry): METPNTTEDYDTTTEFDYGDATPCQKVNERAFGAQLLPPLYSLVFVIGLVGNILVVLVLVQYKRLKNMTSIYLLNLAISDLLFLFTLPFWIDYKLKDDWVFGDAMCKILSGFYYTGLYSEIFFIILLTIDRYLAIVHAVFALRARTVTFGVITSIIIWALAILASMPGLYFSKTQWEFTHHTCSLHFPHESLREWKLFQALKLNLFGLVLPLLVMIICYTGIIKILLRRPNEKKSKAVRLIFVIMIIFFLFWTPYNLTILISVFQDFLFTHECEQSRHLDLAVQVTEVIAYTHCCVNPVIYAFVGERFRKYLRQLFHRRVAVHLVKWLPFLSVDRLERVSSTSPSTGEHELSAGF

Mus musculus = assay: Reduction of monocyte recruitment in CCR2 deficient C57BL/6 mouse thioglycolate-induced peritonitis model at 40 mg/kg, po administered 3 hrs before thioglycolate challenge relative to control; format: functional; design: scale not given: the % may be the effect or the level left; settings: in the assay text read “humanized CCR2 knock-in” for “CCR2 deficient”
Summary of the method: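 Thioglycolate-induced peritonitis model in humanized CCR2 knock-in mice. Antagonist given orally at 40 mg/kg and monocyte recruitment compared with a vehicle group.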

[9] = Cmax in satellite C57BL/6 mouse at 40 mg/kg, po; format: ADME, organism-based; design: dose 40 mg/kg, route oral; settings: in vivo
Summary of the method: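 Female C57Bl/6 satellite mice from the peritonitis study were given 40 mg/kg orally, with blood levels followed over about 7 hours.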

[10] = target: T3, C-C chemokine receptor type 4 (Homo sapiens, UniProt P51679); assay: Antagonist activity at CCR4; format: functional
T3 sequence (P51679 whole entry): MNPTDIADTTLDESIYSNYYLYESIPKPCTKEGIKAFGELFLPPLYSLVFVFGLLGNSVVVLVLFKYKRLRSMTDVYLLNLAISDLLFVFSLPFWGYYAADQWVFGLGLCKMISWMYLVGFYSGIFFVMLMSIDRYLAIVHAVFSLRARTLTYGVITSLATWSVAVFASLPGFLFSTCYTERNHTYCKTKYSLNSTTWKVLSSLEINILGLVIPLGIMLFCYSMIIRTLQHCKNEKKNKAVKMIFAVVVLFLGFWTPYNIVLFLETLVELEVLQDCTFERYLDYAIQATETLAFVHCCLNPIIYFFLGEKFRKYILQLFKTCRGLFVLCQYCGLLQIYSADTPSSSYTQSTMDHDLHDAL

[11] = Lipophilicity, log D of the compound; format: physicochemical; settings: octanol/water
[12] = Volume of distribution at steady state in rat at 1 mg/kg, iv and 1.5 mg/kg, po; format: ADME, organism-based; settings: in vivo, read-out: Vdss
[13] = Cmax in rat at 1 mg/kg, iv and 1.5 mg/kg, po; format: ADME, organism-based; settings: in vivo
[14] = Clearance in rat at 1 mg/kg, iv and 1.5 mg/kg, po; format: ADME, organism-based; settings: in vivo
[15] = Half life in rat at 1 mg/kg, iv and 2 mg/kg, po; format: ADME, organism-based; settings: in vivo
[16] = Oral bioavailability in rat at 2 mg/kg; format: ADME, organism-based; settings: in vivo
[17] = Clearance in rat at 1 mg/kg, iv and 2 mg/kg, po; format: ADME, organism-based; settings: in vivo
[18] = Volume of distribution at steady state in rat at 1 mg/kg, iv and 2 mg/kg, po; format: ADME, organism-based; settings: in vivo, read-out: Vdss
[19] = Cmax in rat at 1 mg/kg, iv and 2 mg/kg, po; format: ADME, organism-based; settings: in vivo

Voltage-gated inwardly rectifying potassium channel KCNH2, sequence (Q12809 whole entry): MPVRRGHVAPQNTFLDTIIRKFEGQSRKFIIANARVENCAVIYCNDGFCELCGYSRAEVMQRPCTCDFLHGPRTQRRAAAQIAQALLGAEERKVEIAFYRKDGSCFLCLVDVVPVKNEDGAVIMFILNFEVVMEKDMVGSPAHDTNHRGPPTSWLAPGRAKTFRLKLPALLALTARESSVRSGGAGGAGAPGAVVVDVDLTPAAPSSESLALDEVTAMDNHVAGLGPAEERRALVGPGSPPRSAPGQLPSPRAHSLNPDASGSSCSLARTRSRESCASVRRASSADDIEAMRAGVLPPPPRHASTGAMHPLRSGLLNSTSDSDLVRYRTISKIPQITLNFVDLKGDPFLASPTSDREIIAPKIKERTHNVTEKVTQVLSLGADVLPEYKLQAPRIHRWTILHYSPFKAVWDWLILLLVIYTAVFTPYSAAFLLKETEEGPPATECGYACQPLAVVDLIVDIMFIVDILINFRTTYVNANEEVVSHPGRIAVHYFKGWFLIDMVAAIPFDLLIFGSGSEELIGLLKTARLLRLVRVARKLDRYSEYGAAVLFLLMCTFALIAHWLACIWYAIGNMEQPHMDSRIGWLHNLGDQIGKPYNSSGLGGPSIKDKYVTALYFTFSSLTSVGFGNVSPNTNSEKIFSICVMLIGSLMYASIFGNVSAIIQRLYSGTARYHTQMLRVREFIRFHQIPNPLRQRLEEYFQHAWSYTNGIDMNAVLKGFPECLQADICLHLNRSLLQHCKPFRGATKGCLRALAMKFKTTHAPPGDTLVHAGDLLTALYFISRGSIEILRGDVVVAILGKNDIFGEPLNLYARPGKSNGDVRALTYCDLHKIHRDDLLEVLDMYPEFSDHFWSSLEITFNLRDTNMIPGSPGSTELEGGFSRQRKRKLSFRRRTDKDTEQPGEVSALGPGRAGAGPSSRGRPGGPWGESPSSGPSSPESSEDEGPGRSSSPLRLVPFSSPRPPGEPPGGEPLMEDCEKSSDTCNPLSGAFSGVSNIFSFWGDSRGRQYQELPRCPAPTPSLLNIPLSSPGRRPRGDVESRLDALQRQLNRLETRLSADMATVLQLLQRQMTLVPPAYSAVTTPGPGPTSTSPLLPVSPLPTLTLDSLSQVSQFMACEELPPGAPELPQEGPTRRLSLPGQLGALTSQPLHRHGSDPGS

| SMILES | Kb [1] [nM] | Ki [2] [nM] | fold change (FC) [3] | Ki [4] [nM] | also measured |
| --- | --- | --- | --- | --- | --- |
| COc1cc(Oc2ccc(C(=O)NCCN3CCCCC3)cc2)c(NS(=O)(=O)c2ccc(Cl)c(C(F)(F)F)c2)cc1Cl | 398 | 10 | – | – | – |
| Cc1cc(C(=O)NCCN2CCCC2)ccc1Oc1ccc(Cl)cc1NS(=O)(=O)c1ccc(Cl)c(C(F)(F)F)c1 | 501 | 8 | – | – | – |
| O=C(NCCN1CCCC1)c1cccc(Oc2ncc(Cl)cc2NS(=O)(=O)c2ccc(Cl)c(Cl)c2)c1 | – | 100 | 10 | 1000 | – |
| COc1cc(Oc2ccc(C(=O)NCCN3CCCC3)cc2)c(NS(=O)(=O)c2ccc(Cl)c(C(F)(F)F)c2)cc1Cl | 398 | 4 | – | – | – |
| O=C(NCCN1CCCCC1)c1ccc(Oc2ccc(Cl)cc2NS(=O)(=O)c2ccc(Cl)c(Cl)c2)cc1 | 3160 | 63 | – | – | – |
| O=C(NCCN1CCCC1)c1ccccc1Oc1ncc(Cl)cc1NS(=O)(=O)c1ccc(Cl)c(Cl)c1 | – | 631 | 4 | 2510 | – |
| O=C(NCCN1CCNCC1)c1ccc(Oc2ncc(Cl)cc2NS(=O)(=O)c2ccc(Cl)c(Cl)c2)cc1 | – | 40 | 6 | 251 | – |
| Cc1cc(C(=O)NCCN2CCCCC2)ccc1Oc1ccc(Cl)cc1NS(=O)(=O)c1ccc(Cl)c(C(F)(F)F)c1 | 2510 | 25 | – | – | – |
| O=C(NCCN1CCCCC1)c1ccccc1Oc1ncc(Cl)cc1NS(=O)(=O)c1ccc(Cl)c(Cl)c1 | – | 794 | 2 | 1590 | – |
| O=C(NCCN1CCCCC1)c1ccc(Oc2ccc(Cl)cc2NS(=O)(=O)c2ccc(Cl)c(C(F)(F)F)c2)cc1 | 631 | 10 | – | – | – |
| Cc1cc(Oc2ccc(C(=O)NCCN3CCCC3)cc2)c(NS(=O)(=O)c2ccc(Cl)c(C(F)(F)F)c2)cc1Cl | 398 | 8 | – | – | – |
| O=C(NCCN1CCNCC1)c1cccc(Oc2ncc(Cl)cc2NS(=O)(=O)c2ccc(Cl)c(Cl)c2)c1 | – | 200 | 13 | 2510 | – |
| O=C(NCCN1CCCCC1)c1ccc(Oc2ncc(Cl)cc2NS(=O)(=O)c2ccc(Cl)c(Cl)c2)cc1 | 1580 | 13 | 1.5 | 20 | – |
| O=C(NCCN1CCCC1)c1ccc(Oc2ccc(Cl)cc2NS(=O)(=O)c2ccc(Cl)c(C(F)(F)F)c2)cc1 | 501 | 2 | – | – | – |

Further lines, with some results ahead:

| Kb [1] [nM] | Ki [2] [nM] | fold change (FC) [3] | Ki [4] [nM] | SMILES | also measured |
| --- | --- | --- | --- | --- | --- |
| 1260 | 16 | – | – | Cc1cc(Oc2ccc(C(=O)NCCN3CCCCC3)cc2)c(NS(=O)(=O)c2ccc(Cl)c(C(F)(F)F)c2)cc1Cl | – |
| 251 | 6 | – | – | COc1cc(C(=O)NCCN2CCCC2)ccc1Oc1ccc(Cl)cc1NS(=O)(=O)c1ccc(Cl)c(C(F)(F)F)c1 | bioavailability [5]: 37%; half-life [6]: 3.9 h; IC50 [7]: 25100 nM; IC50 [8]: > 25100 nM; Activity (Mus musculus): 56%; Cmax [9]: 1970 ng/mL; IC50 [10]: > 10000 nM; logD [11]: 2.3; Vd [12]: 2.7 L/kg; Cmax [13]: 652 ng/mL; clearance [14]: 17 mL/min/kg |
| 398 | 3 | – | – | O=C(NCCN1CCCCC1)c1ccc(Oc2ncc(Cl)cc2NS(=O)(=O)c2ccc(Cl)c(C(F)(F)F)c2)cc1 | half-life [15]: 0.9 h; bioavailability [16]: 10%; clearance [17]: 39 mL/min/kg; Vd [18]: 1.9 L/kg; IC50 [8]: > 25100 nM; Cmax [19]: 624 ng/mL; Activity (Mus musculus): 54%; Cmax [9]: 1520 ng/mL; IC50 [10]: > 10000 nM; logD [11]: 3.2 |
| – | 13 | 5 | 63 | O=C(NCCN1CCCC1)c1ccc(Oc2ncc(Cl)cc2NS(=O)(=O)c2ccc(Cl)c(Cl)c2)cc1 | – |
| 1000 | 25 | – | – | COc1cc(C(=O)NCCN2CCCCC2)ccc1Oc1ccc(Cl)cc1NS(=O)(=O)c1ccc(Cl)c(C(F)(F)F)c1 | – |
| – | 79 | 16 | 1260 | O=C(NCCN1CCCCC1)c1cccc(Oc2ncc(Cl)cc2NS(=O)(=O)c2ccc(Cl)c(Cl)c2)c1 | – |
| – | – | 126 | 1260 | Cc1ncccc1Oc1ncc(Cl)cc1NS(=O)(=O)c1ccc(Cl)c(Cl)c1 | – |
| 3980 | 63 | – | – | O=C(NCCN1CCC(F)(F)C1)c1ccc(Oc2ccc(Cl)cc2NS(=O)(=O)c2ccc(Cl)c(C(F)(F)F)c2)cc1 | – |

Source: ChEMBL document CHEMBL1921745, “CCR2 receptor antagonists: optimization of biaryl sulfonamides to increase activity in whole blood” (Bioorg Med Chem Lett, 2011)
